The source made the active and inactive calls. No cut-off for these calls is given here.

The test system of data set [1] is Mus musculus. The data set can be described thus: Anticonvulsant activity against intraperitoneal picrotoxin-induced seizure in Albino CF1 mouse at 30 mg/kg, ip after 0.5 hrs. The arrangement: dose 30 mg/kg. Type of data set: functional, organism-based. Put shortly:
(§1)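 Mice received the test compound by intraperitoneal injection at 30, 100 or 300 mg/kg. They were then challenged with intraperitoneal picrotoxin and scored for anticonvulsant protection 0.5 h or 4 h after dosing. The value recorded is the lowest dose that protected half or more of the mice. A dash means no activity up to 300 mg/kg.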

Data set [2] deals with Mus musculus. The data set can be described thus: Anticonvulsant activity in Albino CF1 mouse upto 300 mg/kg, ip in maximal electroshock seizure test. In kind it is functional, organism-based. Details: dose 300 mg/kg. The essentials: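 Mice dosed i.p. (0.01 mL/g) at 30, 100 and 300 mg/kg. Electroshock challenge run 30 min and 4 h after dosing.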
(In general: In the maximal electroshock model the usual endpoint is tonic extension of the hind limbs.)

The test system of data set [3] is Mus musculus. The data set can be described thus: Neurotoxicity in Albino CF1 mouse at 300 mg/kg, ip after 4 hrs by Rotarod test. Type of data set: toxicity, organism-based. Details: dose 300 mg/kg, route intraperitoneal. Particulars: in vivo. The essentials: (§2)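 Rotarod test in mice pre-trained to stay on the rod for two consecutive 90 s trials. Compounds given i.p. at 30, 100 or 300 mg/kg, with testing at 0.5 h and 4 h. Deficit was scored as failure to keep balance on the rod for 1 min in each of three trials. The value recorded is the lowest dose affecting half or more of the mice.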

Data set [4] relates to Mus musculus. The experiment in a line: Anticonvulsant activity against subcutaneous pentylenetetrazole-induced seizure in Albino CF1 mouse at 100 mg/kg, ip after 4 hrs. Type of data set: functional, organism-based. The arrangement: dose 100 mg/kg. The essentials: (§3)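 Test compounds given i.p. to mice at 0.01 mL/g, at 30, 100 or 300 mg/kg. The seizure challenge followed at 0.5 h and at 4 h after dosing. The value recorded is the lowest dose that protected half or more of the mice. Where no activity was seen, the maximum dose given was 300 mg/kg.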

The test system of data set [5] is Mus musculus. The experiment in a line: Anticonvulsant activity against intraperitoneal picrotoxin-induced seizure in Albino CF1 mouse at 100 mg/kg, ip after 4 hrs. In kind it is functional, organism-based. The arrangement: dose 100 mg/kg. The essentials: as §1
Data set [6] deals with Mus musculus. The data set can be described thus: Neurotoxicity in Albino CF1 mouse at 100 mg/kg, ip after 0.5 hrs by Rotarod test. In kind it is toxicity, organism-based. Particulars: in vivo. Details: dose 100 mg/kg, route intraperitoneal. The essentials: as §2
(Falling from the rotarod earlier than controls is read as motor impairment.)

In data set [7] the test system is Mus musculus. The data set can be described thus: Anticonvulsant activity against subcutaneous strychnine-induced seizure in Albino CF1 mouse at 300 mg/kg, ip after 4 hrs. In kind it is functional, organism-based. Details: dose 300 mg/kg. Put shortly: as §3
Data set [8] concerns Mus musculus. The experiment in a line: Anticonvulsant activity against subcutaneous pentylenetetrazole-induced seizure in Albino CF1 mouse at 300 mg/kg, ip after 0.5 hrs. Type of data set: functional, organism-based. The arrangement: dose 300 mg/kg. Put shortly:
as §3

Data set [9] concerns Mus musculus. The experiment in a line: Anticonvulsant activity against subcutaneous strychnine-induced seizure in Albino CF1 mouse at 100 mg/kg, ip after 0.5 hrs. Type of data set: functional, organism-based. The arrangement: dose 100 mg/kg. The essentials: as §3
Data set [10] has as its system Mus musculus. The experiment in a line: Anticonvulsant activity against subcutaneous strychnine-induced seizure in Albino CF1 mouse at 100 mg/kg, ip after 4 hrs. Type of data set: functional, organism-based. Details: dose 100 mg/kg. Put shortly:
as §3

Data set [11] has as its system Mus musculus. The data set can be described thus: Neurotoxicity in Albino CF1 mouse at 300 mg/kg, ip after 0.5 hrs by Rotarod test. Type of data set: toxicity, organism-based. The arrangement: dose 300 mg/kg, route intraperitoneal. Particulars: in vivo. The essentials: as §2
For data set [12], the system named is Mus musculus. The experiment in a line: Anticonvulsant activity against subcutaneous pentylenetetrazole-induced seizure in Albino CF1 mouse at 300 mg/kg, ip after 4 hrs. Type of data set: functional, organism-based. The arrangement: dose 300 mg/kg. The essentials:
as §3

Data set [13] relates to Mus musculus. The data set can be described thus: Anticonvulsant activity against intraperitoneal picrotoxin-induced seizure in Albino CF1 mouse at 100 mg/kg, ip after 0.5 hrs. In kind it is functional, organism-based. The arrangement: dose 100 mg/kg. The essentials: as §1
Data set [14] relates to Mus musculus. The data set can be described thus: Anticonvulsant activity against subcutaneous strychnine-induced seizure in Albino CF1 mouse at 300 mg/kg, ip after 0.5 hrs. Details: dose 300 mg/kg. In kind it is functional, organism-based. Put shortly: as §3
Data set [15] deals with Mus musculus. The data set can be described thus: Anticonvulsant activity against intraperitoneal picrotoxin-induced seizure in Albino CF1 mouse at 300 mg/kg, ip after 4 hrs. Type of data set: functional, organism-based. The arrangement: dose 300 mg/kg. The essentials:
as §1

The test system of data set [16] is Mus musculus. The data set can be described thus: Anticonvulsant activity against intraperitoneal picrotoxin-induced seizure in Albino CF1 mouse at 300 mg/kg, ip after 0.5 hrs. In kind it is functional, organism-based. The arrangement: dose 300 mg/kg. The essentials: as §1
Data set [17] has as its system Mus musculus. The experiment in a line: Anticonvulsant activity against subcutaneous pentylenetetrazole-induced seizure in Albino CF1 mouse at 30 mg/kg, ip after 0.5 hrs. In kind it is functional, organism-based. The arrangement: dose 30 mg/kg. The essentials: as §3
For data set [18], the system named is Mus musculus. The experiment in a line: Anticonvulsant activity against subcutaneous pentylenetetrazole-induced seizure in Albino CF1 mouse at 100 mg/kg, ip after 0.5 hrs. Type of data set: functional, organism-based. The arrangement: dose 100 mg/kg. The essentials:
as §3

The subject of data set [19] is Mus musculus. The data set can be described thus: Neurotoxicity in Albino CF1 mouse at 100 mg/kg, ip after 4 hrs by Rotarod test. The arrangement: dose 100 mg/kg, route intraperitoneal. Particulars: in vivo. In kind it is toxicity, organism-based. The essentials: as §2
The subject of data set [20] is Mus musculus. The data set can be described thus: Anticonvulsant activity against subcutaneous pentylenetetrazole-induced seizure in Albino CF1 mouse at 30 mg/kg, ip after 4 hrs. Type of data set: functional, organism-based. The arrangement: dose 30 mg/kg. The essentials: as §3
The subject of data set [21] is Mus musculus. The experiment in a line: Neurotoxicity in Albino CF1 mouse at 30 mg/kg, ip after 0.5 hrs by Rotarod test. In kind it is toxicity, organism-based. Details: dose 30 mg/kg, route intraperitoneal. Conditions: in vivo. The essentials: as §2

Consider `Cc1cccc(C)c1NC(=O)CCCN1C(=O)c2ccccc2C1=O`, for which the result with Mus musculus [1], with Mus musculus [4], with Mus musculus [5], in the data set with Mus musculus [7] and in the data set with Mus musculus [9] was Active. Further, the outcome in the data set on Mus musculus [2] and in the data set with Mus musculus [8] was inactive. Also, the outcome with Mus musculus [3] and in the data set on Mus musculus [6] was Active.
With `O=C(CCCN1C(=O)c2ccccc2C1=O)N/N=C\c1ccccc1`, the outcome in the data set with Mus musculus [10], in the data set on Mus musculus [5], in the data set on Mus musculus [13] and in the data set on Mus musculus [9] was Active. Further, the outcome in the data set on Mus musculus [2], in the data set on Mus musculus [12] and in the data set on Mus musculus [8] was inactive. The Activity result with Mus musculus [3] and in the data set with Mus musculus [11] was “Not Active” in each case.
On to `C/C(=N/NC(=O)CCCN1C(=O)c2ccccc2C1=O)c1ccc(C)cc1`, for which the outcome in the data set on Mus musculus [14], with Mus musculus [2], in the data set on Mus musculus [15], with Mus musculus [7] and in the data set on Mus musculus [12] was inactive. Moreover, the Activity entry in the data set with Mus musculus [3] is “Not Active”; with Mus musculus [6] it was “Active”. In addition, the result in the data set with Mus musculus [16] and in the data set with Mus musculus [17] was Active.
For `Cc1cc(NC(=O)CCCN2C(=O)c3ccccc3C2=O)ccc1Br`, the result in the data set with Mus musculus [14], with Mus musculus [2], with Mus musculus [7] and with Mus musculus [12] was inactive. Besides, the outcome in the data set with Mus musculus [3] and in the data set with Mus musculus [6] was Active. The outcome in the data set with Mus musculus [15], with Mus musculus [18] and in the data set with Mus musculus [13] was Active.
In the case of `Cc1c(Cl)cccc1NC(=O)CCCN1C(=O)c2ccccc2C1=O`, the result in the data set with Mus musculus [14], in the data set on Mus musculus [15], in the data set with Mus musculus [20], in the data set with Mus musculus [13] and in the data set on Mus musculus [8] was Active. The result with Mus musculus [2] and in the data set on Mus musculus [7] was inactive. Moreover, the result with Mus musculus [19] and in the data set with Mus musculus [11] was Active.
For `O=C1NC(=O)C(c2ccccc2)(c2ccccc2)N1` [PHENYTOIN], the result in the data set with Mus musculus [14], in the data set on Mus musculus [2], with Mus musculus [15], with Mus musculus [16], with Mus musculus [7] and in the data set with Mus musculus [12] was inactive. In the data set with Mus musculus [8], the outcome was inactive. Besides, the result in the data set on Mus musculus [19] and in the data set with Mus musculus [6] was Active.
Regarding `Cc1ccc(NC(=O)CCCN2C(=O)c3ccccc3C2=O)c(C)c1`, the result in the data set with Mus musculus [14], in the data set with Mus musculus [2], in the data set on Mus musculus [15], in the data set with Mus musculus [7] and in the data set with Mus musculus [8] was inactive. The result in the data set on Mus musculus [3] and in the data set with Mus musculus [11] was Active. In addition, the result in the data set with Mus musculus [16] and with Mus musculus [20] was Active.
`O=C(CCCN1C(=O)c2ccccc2C1=O)Nc1ccc(Cl)cc1`: the outcome in the data set with Mus musculus [2], in the data set on Mus musculus [15], with Mus musculus [12] and with Mus musculus [8] was inactive. The outcome with Mus musculus [3] and with Mus musculus [21] was Active. For the same compound, the outcome in the data set with Mus musculus [16], with Mus musculus [7] and in the data set on Mus musculus [9] was Active.

(Values after ChEMBL document CHEMBL1142874, “Design and synthesis of anticonvulsants from a combined phthalimide-GABA-anilide and hydrazone pharmacophore” (Eur J Med Chem, 2007).)
